Reference: ChEMBL document CHEMBL3271979, “Inhibition of solid tumors by nitrosoureas. 1. Lewis lung carcinoma” (1977)
Active and inactive are the calls of the source. The rule behind the calls is not given here.

How the values were obtained:
[1] = test system: Mus musculus; assay: Antitumor activity against mouse advanced Lewis lung carcinoma allografted in BDF1 mouse assessed as disease cure at 41 mg/kg, ip administered as single dose on 7th day post-tumor implantation measured for 80 days post-drug treatment; assay type: functional, organism-based; set-up: dose 41 mg/kg
Method in brief: (§1)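 BDF1 mice (C57Blk/6 × DBA/2) implanted sc by trocar with Lewis lung tumor fragments of about 40 mg, taken only from bacteriologically sterile donor tumors. Mice bearing tumors of about 400 mg (day 6-7) were selected. Each received a single ip dose on day 7, at or below the LD10 in normal mice. Groups were of 10 mice. Tumor weight was taken from calipers as w = ab²/2, measured at least twice weekly. Matched non-tumor mice served as toxicity controls.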

[2] = test system: Mus musculus; assay: Antitumor activity against mouse advanced Lewis lung carcinoma allografted in BDF1 mouse assessed as disease cure at 27 mg/kg, ip administered as single dose on 7th day post-tumor implantation measured for 80 days post-drug treatment; assay type: functional, organism-based; set-up: dose 27 mg/kg; method in brief: as §1
[3] = Antitumor activity against mouse advanced Lewis lung carcinoma allografted in BDF1 mouse assessed as increase in host life span at 41 mg/kg, ip administered as single dose on 7th day post-tumor implantation; assay type: functional; conditions: route intraperitoneal
Method in brief: (§2)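 BDF1 mice (C57Blk/6 × DBA/2) implanted sc by trocar with about 40 mg Lewis lung tumor fragments from bacteriologically sterile donors. Advanced-disease groups held tumors of about 400 mg by day 6-7, sized by caliper (w = ab²/2). Single ip injection on day 7, in water or saline vehicle, at or below the LD10 in normal mice. Tumors measured at least twice weekly.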

[4] = Antitumor activity against mouse advanced Lewis lung carcinoma allografted in BDF1 mouse assessed as increase in host life span at 27 mg/kg, ip administered as single dose on 7th day post-tumor implantation; assay type: functional; conditions: route intraperitoneal; method in brief: as §2
[5] = test system: Mus musculus; assay: Antitumor activity against mouse advanced Lewis lung carcinoma allografted in BDF1 mouse assessed as complete regression of established tumor at 41 mg/kg, ip administered as single dose on 7th day post-tumor implantation; assay type: functional, organism-based; set-up: dose 41 mg/kg; method in brief: as §1
[6] = test system: Mus musculus; assay: Antitumor activity against mouse advanced Lewis lung carcinoma allografted in BDF1 mouse assessed as complete regression of established tumor at 27 mg/kg, ip administered as single dose on 7th day post-tumor implantation; assay type: functional, organism-based; set-up: dose 27 mg/kg; method in brief: as §1
[7] = test system: Mus musculus; assay: Antitumor activity against mouse advanced Lewis lung carcinoma allografted in ip dosed BDF1 mouse assessed as complete regression of established tumor administered as single dose on day 6 or 7 post-tumor implantation; assay type: functional, organism-based; method in brief: as §1
[8] = test system: Mus musculus; assay: Antitumor activity against mouse advanced Lewis lung carcinoma allografted in ip dosed BDF1 mouse assessed as disease cure administered as single dose on day 6 or 7 post-tumor implantation; assay type: functional, organism-based; method in brief: as §1
[9] = Antitumor activity against mouse advanced Lewis lung carcinoma allografted in ip dosed BDF1 mouse assessed as increase in host lifespan administered as single dose on day 6 or 7 post-tumor implantation; assay type: functional
Method in brief: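 Advanced Lewis lung model: about 40 mg fragments implanted sc by trocar into BDF1 mice, and mice with tumors of about 400 mg (day 6-7) selected. Tumor weight from calipers, w = ab²/2. Agent given as one ip dose in distilled water or physiological saline. Nontumor-bearing mice received matching doses as toxicity controls.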

[10] = test system: Mus musculus; assay: Antitumor activity against mouse advanced Lewis lung carcinoma allografted in BDF1 mouse assessed as disease cure at 50 mg/kg, ip administered as single dose on 7th day post-tumor implantation measured for 80 days post-drug treatment; assay type: functional, organism-based; set-up: dose 50 mg/kg; method in brief: as §2
[11] = test system: Mus musculus; assay: Antitumor activity against mouse advanced Lewis lung carcinoma allografted in BDF1 mouse assessed as disease cure at 40 mg/kg, ip administered as single dose on 7th day post-tumor implantation measured for 80 days post-drug treatment; assay type: functional, organism-based; set-up: dose 40 mg/kg; method in brief: as §2
[12] = Antitumor activity against mouse advanced Lewis lung carcinoma allografted in BDF1 mouse assessed as increase in host life span at 50 mg/kg, ip administered as single dose on 7th day post-tumor implantation; assay type: functional; conditions: route intraperitoneal; method in brief: as §2
[13] = Antitumor activity against mouse advanced Lewis lung carcinoma allografted in BDF1 mouse assessed as increase in host life span at 40 mg/kg, ip administered as single dose on 7th day post-tumor implantation; assay type: functional; conditions: route intraperitoneal; method in brief: as §2
[14] = test system: Mus musculus; assay: Antitumor activity against mouse advanced Lewis lung carcinoma allografted in BDF1 mouse assessed as disease cure at 90 mg/kg, ip administered as single dose on 7th day post-tumor implantation measured for 80 days post-drug treatment; assay type: functional, organism-based; set-up: dose 90 mg/kg; method in brief: as §1
[15] = Antitumor activity against mouse advanced Lewis lung carcinoma allografted in BDF1 mouse assessed as increase in host life span at 90 mg/kg, ip administered as single dose on 7th day post-tumor implantation; assay type: functional; conditions: route intraperitoneal; method in brief: as §2
[16] = Antitumor activity against mouse advanced Lewis lung carcinoma allografted in BDF1 mouse assessed as increase in host life span at 30 mg/kg, ip administered as single dose on 7th day post-tumor implantation; assay type: functional; conditions: route intraperitoneal; method in brief: as §2
[17] = Antitumor activity against mouse advanced Lewis lung carcinoma allografted in BDF1 mouse assessed as increase in host life span at 29 mg/kg, ip administered as single dose on 7th day post-tumor implantation; assay type: functional; conditions: route intraperitoneal; method in brief: as §2
[18] = test system: Mus musculus; assay: Antitumor activity against mouse advanced Lewis lung carcinoma allografted in BDF1 mouse assessed as disease cure at 11 mg/kg, ip administered as single dose on 7th day post-tumor implantation measured for 80 days post-drug treatment; assay type: functional, organism-based; set-up: dose 11 mg/kg; method in brief: as §1
[19] = Antitumor activity against mouse advanced Lewis lung carcinoma allografted in BDF1 mouse assessed as increase in host life span at 11 mg/kg, ip administered as single dose on 7th day post-tumor implantation; assay type: functional; conditions: route intraperitoneal; method in brief: as §2

O=NN(CCF)C(=O)NC1CSCSC1
Activity [1]: inactive | Activity [2]: inactive | ILS at 41 mg/kg [3]: 21% | ILS at 27 mg/kg [4]: 40% | inhibition [5]: inactive | inhibition [6]: inactive | inhibition [7]: inactive | Activity [8]: inactive | ILS [9]: >25%

O=NN(CCCl)C(=O)NC1CCCCC1 [LOMUSTINE]
Activity [10]: inactive | Activity [11]: inactive | ILS at 50 mg/kg [12]: 15% | ILS at 40 mg/kg [13]: 31% | inhibition [7]: Active | Activity [8]: inactive

O=NN(CCCl)C(=O)N[C@H]1CCCC[C@H]1Cl (relative stereo)
Activity [14]: inactive | ILS at 90 mg/kg [15]: 62% | Activity [8]: inactive | ILS [9]: >25%

CCOC(=O)[C@H]1CC[C@H](NC(=O)N(CCCl)N=O)CC1
ILS at 30 mg/kg [16]: 68% | ILS at 29 mg/kg [17]: 75% | Activity [8]: Active

O=NN(CCCl)C(=O)NC1CCS(=O)(=O)CC1
Activity [18]: inactive | ILS at 11 mg/kg [19]: 27% | inhibition [7]: inactive | Activity [8]: inactive | ILS [9]: >25%
